# Results: PMC3188669 (Journal of medicinal chemistry, 2011)
# What was measured:
# [1] = tested on: human basal cell carcinoma (BCC1) cells; assay: PS uptake, retention and subcellular localization in BCC1 cells; format: cell-based; conditions: for lowering of cellular uptake relative to PS 4: 30 min, 200 nM PS; for lowering of cellular uptake relative to PS 4 / subcellular localization after 30 min incubation: serum-free DMEM
# Procedure, shortened: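 Subconfluent BCC1 cells grown in DMEM with 10% FCS were washed twice in serum-free DMEM. They were incubated with test compound in DMEM with or without 10% FCS: 30 min serum-free at 0.2 μM or 3.2 μM, or 24 h at 3.2 μM. Cells were washed and imaged at 640X under phase contrast and fluorescence (Ex 410/40, Em 675/750 nm). Redistribution was imaged again after 4 h in compound- and serum-free DMEM.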
# STAT3 = assay: Light-mediated photoreaction in BCC1 cells; format: cell-based, human; conditions: 2 h PS, 665 nm, 3 J/cm^2
# Procedure, shortened: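 Subconfluent BCC1 cells were incubated 2 h in serum-free DMEM with 2-fold serial dilutions of test compound and then washed. They were irradiated in serum-free medium at 37°C with 665 nm dye-laser light for 9 min and extracted immediately. Cell PS was measured by extract fluorescence (Ex 415, Em 667 nm). RIPA lysates (20 μg) were immunoblotted for STAT3, EGFR, p38 and P-p38 with ECL detection. STAT3 crosslinking was expressed as % monomer converted to dimer form I.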
# Colon26 cells [2] = assay: In vitro photosensitizing efficacy, MTT assay; format: cell-based, mouse; conditions: 24 h incubation, variable light doses; for in vitro efficacy (PS 4, 12, 23): Colon26, 0.0625 μM
# Procedure, shortened: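 Colon26 cells were seeded at 3 × 10³ cells/well in RPMI with 10% FCS and left overnight. Test compound was added for 24 h at 37°C in the dark, then replaced with drug-free complete medium. Cells were irradiated at 0–4 J/cm² at the compound's absorption peak (660–674 nm), 3.2 mW/cm², using an argon-pumped dye laser. After 48 h in the dark, MTT was added for the last 4 h and formazan was dissolved in DMSO. A570 was read. Survival was plotted against light dose; 4 wells, 3 independent repeats.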
# Colon26 cells [3] = assay: PS uptake by Colon26 cells, flow cytometry; format: cell-based, mouse; conditions: 24 h post incubation
# Procedure, shortened: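 Colon26 cells were seeded at 0.33 × 10⁶/well and left overnight. Test compound was added at 100, 200, 400 or 800 nM in triplicate at 37°C, with compound-free wells for autofluorescence. Cells were trypsinised, neutralised in cold medium with 2% FCS, spun at 500 g for 5 min at 4°C, and resuspended in cold PBS/2% FCS on ice in the dark. Flow cytometry used Ex 633 nm and Em 730±45 nm, 10,000 events; mean fluorescence of triplicates minus autofluorescence.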
# Colon26 tumors [4] = assay: PET imaging and biodistribution in BALB/c mice bearing Colon26 tumors; format: in vivo; conditions: for time post injection giving the best imaging contrast: PET
# Colon26 tumors [5] = assay: In vivo optical fluorescence imaging in BALB/c mice bearing Colon26 tumors; conditions: for tumor versus skin fluorescence after tumor removal: 1 μmol/kg, 24 h post injection
# Procedure, shortened: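 Colon26 cells (1×10⁶ in 50 μL serum-free RPMI) were injected subcutaneously into the right posterior axilla and grown to 4–5 mm. Hair was removed the day before dosing. Mice were imaged under ip ketamine/xylazine with 540/40 nm illumination and a long-pass filter for 667/676 nm emission, and autofluorescence was removed by spectral unmixing. Tumor ROI was 20 mm, mean ± SD of 3 mice. After imaging, the tumor was excised and the skin flap imaged.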
# Colon26 tumors [6] = assay: In vivo PDT efficacy in BALB/c mice bearing Colon26 tumors; conditions: 1.0 μmol/kg, light 128 J/cm^2, 14 mW/cm^2 at 24 h post injection, 10 mice/group
# Procedure, shortened: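 Hair around the subcutaneous tumor was removed. At 4–5 mm diameter, mice received test compound at 1 μmol/kg. At 24 h, unanaesthetised mice restrained in holders were irradiated at 660–674 nm according to compound, with power monitored throughout. Mice were checked daily and volume was calculated as L×W²/2. Cure meant no palpable tumor by day 60–90; mice were euthanised at 400 mm³.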
molecule,measurement,setting,value
"CCC1=C(C)c2cc3[nH]c(cc4nc(c5c6[nH]c(cc1n2)c(C)c6C(=O)C5)C(CCC(=O)OC)[C@@H]4C)c(C)c3C(C)OCc1cccc(I)c1 (stereo partly drawn) [PS 1, Methyl 3-devinyl-3-{1′-(m-iodobenzyoxy)-ethyl}pyropheophoride-a]",subcellular localization after subsequent 4 h incubation in PS-free medium,[1]; 3.2 μM PS 1 or 0.2 μM PS 4,lysosomal compartment
same,lowering of cellular uptake relative to PS 4,[1],> 100 fold
same,fluorescence (uptake) in presence of 10% fetal calf serum,[1]; data not shown,~ 5 fold lower
same,subcellular localization after 30 min incubation,[1],mitochondrial compartment
same,photoreaction quantifiable by the biochemical markers,STAT3,ineffective
"CCC1=C(C)c2cc3[nH]c(cc4nc(c5c6[nH]c(cc1n2)c(C)c6C(=O)C5)C(CCC(=O)O)[C@@H]4C)c(C)c3C(C)OCc1cccc(I)c1 (stereo partly drawn) [PS 4, 3-devinyl-3-{1′-(m-iodobenzyoxy)-ethyl} pyropheophoride-a]",subcellular localization after 30 min incubation,[1],mitochondrial compartment
same,"in vitro efficacy (PS 4, 12, 23)",Colon26 cells [2],comparable in vitro efficacy
same,"relative PDT efficacy in vitro (PS 1, 4, 7)","Colon26 cells [2]; Colon26, 0.3 μM",most effective
same,PS uptake by Colon26 cells (rank order),Colon26 cells [3],PS 4 ≥ 23 > 12
same,time post injection giving the best imaging contrast,"Colon26 tumors [4]; BALB/c mice, Colon26 tumor",72 h
same,tumor versus skin fluorescence after tumor removal,Colon26 tumors [5],tumor avid
CCC1=C(C)c2cc3[nH]c(cc4nc(c5c6[nH]c(cc1n2)c(C)c6C(=O)C5)C(CCC(=O)O)[C@@H]4C)c(C)c3C(C)OCc1cccc([124I])c1 (stereo partly drawn) [PS 6],tumor uptake (PET),"Colon26 tumors [4]; 24, 48 and 72 h post injection",significant tumor uptake
same,time of maximum tumor uptake post injection,"Colon26 tumors [4]; BALB/c mice, Colon26 tumor",24 h
same,time post injection giving the best imaging contrast,"Colon26 tumors [4]; BALB/c mice, Colon26 tumor",72 h
"CCc1c(C)c2cc3nc(c4c5[nH]c(cc6nc(cc1[nH]2)C(C)=C6C(C)OCc1cccc(I)c1)c(C)c5C(=O)C4)[C@@H](CCC(=O)O)[C@@H]3C (stereo partly drawn) [PS 12, 3-devinyl-3-ethyl-8-{1′-(m-iodobenzyoxy)-ethyl}-pyropheophoride-a]","in vitro efficacy (PS 4, 12, 23)",Colon26 cells [2],comparable in vitro efficacy
same,PS uptake by Colon26 cells (rank order),Colon26 cells [3],PS 4 ≥ 23 > 12
same,tumor uptake by fluorescence imaging,"Colon26 tumors [5]; 1.0 μmol/kg i.v., 24, 48 and 72 h post-injection, 3 mice/group",lower tumor uptake
"CC[C@H]1c2cc3[nH]c4c(c5nc(cc6[nH]c(cc(n2)[C@@H]1C)c(C(C)OCc1cccc(I)c1)c6C)C(C)=C5CCC(=O)O)CC(=O)c4c3C (stereo partly drawn) [PS 23, 3-deacetyl-3-(1′-m-iodobenzyloxyethyl)-7,8-dihydrophylloerythrin]",lowering of cellular uptake relative to PS 4,[1],2 fold
same,"in vitro efficacy (PS 4, 12, 23)",Colon26 cells [2],comparable in vitro efficacy
same,PS uptake by Colon26 cells (rank order),Colon26 cells [3],PS 4 ≥ 23 > 12
same,tumor versus skin fluorescence after tumor removal,Colon26 tumors [5],tumor avid
CC[C@H]1c2cc3[nH]c4c(c5nc(cc6[nH]c(cc(n2)[C@@H]1C)c(C(C)OCc1cccc([124I])c1)c6C)C(C)=C5CCC(=O)O)CC(=O)c4c3C (stereo partly drawn) [PS 27],time post injection giving the best imaging contrast,"Colon26 tumors [4]; BALB/c mice, Colon26 tumor",72 h
Peglate 3-devinyl-3-{1′-(m-iodobenzyoxy)ethyl}pyropheophoride-a [PS 7],cellular uptake in presence of serum proteins versus serum-free,"[1]; 3.2 μM, 24 h, 10% fetal calf serum",several-fold higher
same,subcellular localization after 24 h incubation,"[1]; 3.2 μM, regardless of the incubation conditions",endosomal/lysosomal compartment
same,lowering of cellular uptake relative to PS 4,[1],> 100 fold
same,photoreaction quantifiable by the biochemical markers,STAT3,ineffective
same,"tumor cure (tumor-free on day 60), first series (Fig. 7A)",Colon26 tumors [6],ineffective
